HDAC3 inhib: inhibitors of human histone deacetylase 3; O15379; recombinant HDAC3, fluorogenic peptide/trypsin coupled, fluorescence; inhibition, % at 8.3 µM; 0.15% of 320,000 active; AID 2718; in the data active = inhibition above about 26%, passing the limit was not always enough
AHR activator: activators of human aryl hydrocarbon receptor | P35869 | activation, % at 5 µM | 2.5% of 320,000 active | AID 2796 | AHR-responsive luciferase reporter cells, luminescence; in the data active = activation above about 47%;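 note: 0% = vehicle wells and 100% = reference agonist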
Target sequence (P35869 whole entry, looked up): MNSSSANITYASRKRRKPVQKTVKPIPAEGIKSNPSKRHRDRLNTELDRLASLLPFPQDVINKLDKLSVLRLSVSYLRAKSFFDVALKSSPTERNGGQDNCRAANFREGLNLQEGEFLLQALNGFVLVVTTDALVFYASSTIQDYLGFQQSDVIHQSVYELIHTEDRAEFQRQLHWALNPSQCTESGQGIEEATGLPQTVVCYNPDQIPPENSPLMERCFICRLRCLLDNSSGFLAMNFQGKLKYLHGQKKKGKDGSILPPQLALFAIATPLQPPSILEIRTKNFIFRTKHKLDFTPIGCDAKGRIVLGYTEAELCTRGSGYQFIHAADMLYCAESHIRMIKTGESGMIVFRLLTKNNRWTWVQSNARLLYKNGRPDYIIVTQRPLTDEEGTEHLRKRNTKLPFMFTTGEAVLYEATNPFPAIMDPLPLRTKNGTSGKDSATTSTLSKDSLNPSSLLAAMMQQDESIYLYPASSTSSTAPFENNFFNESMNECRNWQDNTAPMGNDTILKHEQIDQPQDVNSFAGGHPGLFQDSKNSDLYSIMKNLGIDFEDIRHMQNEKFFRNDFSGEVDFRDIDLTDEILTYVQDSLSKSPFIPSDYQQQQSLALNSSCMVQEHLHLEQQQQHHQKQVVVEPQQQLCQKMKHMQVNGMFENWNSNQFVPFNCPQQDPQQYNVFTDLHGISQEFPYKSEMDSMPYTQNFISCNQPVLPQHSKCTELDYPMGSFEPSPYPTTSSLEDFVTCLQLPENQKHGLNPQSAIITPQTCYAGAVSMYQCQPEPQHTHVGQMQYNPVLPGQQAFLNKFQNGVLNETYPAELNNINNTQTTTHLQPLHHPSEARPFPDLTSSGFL
GAA850 FXN act: activators of GAA850 frataxin (FXN) promoter | 0.56% of 360,000 active | activation, % at 6 µM | HEK293 lucGAA850 FXN promoter luciferase reporter, 24 h; percent of 10 µM SAHA response;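 active = activation above the average of all compounds screened plus 3 SD, cutoff fixed separately per campaign, cut at about 7.5% in these data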;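 note: 0% = DMSO wells and 100% = 10 µM SAHA wells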
SENP1 inh: blocks the human SENP1 SUMO protease catalytic domain | recombinant SENP1 catalytic domain, CyPet-SUMO1-YPet FRET cleavage | AID 624204 | inhibition, % at 10 µM | 0.21% of 360,000 active;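 active = inhibition at least 30% at 10 µM, raw YFP signal under a set limit, fluorescence ratio 0.5 to 1.5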;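 note: 0% = enzyme with DMSO and 100% = no enzyme wells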
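Compound: 10 µM single point, 0.5% DMSO; Test system: hSENP1 catalytic domain, recombinant; Timing: 50 min reaction at room temperature; Technique: FRET, CFP and YFP emission; Control set: no-enzyme wells low, DMSO-plus-enzyme wells high control.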
M18AAP inhibitor: blocks P. falciparum M18 aspartyl aminopeptidase | 1.2% of 290,000 active | recombinant PfM18AAP, H-Glu-NHMec fluorogenic cleavage | inhibition, % at 7.35 µM;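 active = inhibition above the campaign mean inhibition over all tested compounds plus 3 SD, cut at about 28% in these data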;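 note: 0% = plate median of test compound wells and 100% = 2 mM ZnCl2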
Fh CTSL1 inh: counter-screen for PFM18AAP inhibitors: inhibitors of F. hepatica cathepsin L1; inhibition, % at 5.96 µM; recombinant F. hepatica cathepsin L1, Z-Leu-Arg-MCA fluorescence; 0.49% of 300,000 active; AID 1906;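 active = inhibition above the mean of all tested compounds plus 3 SD, set per screening campaign, cut at about 17% in these data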;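 note: 0% = plate median of test compound wells and 100% = 1 µM Z-Phe-Ala-diazomethylketone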
SENP1 inh conf: confirmation of human SENP1 SUMO protease inhibitors; shares compounds with SENP1 inh; AID 651678; 34% of 520 active; recombinant SENP1, CyPet-SUMO1-YPet FRET cleavage; inhibition, % at 10 µM; in the data active = inhibition mostly above about 35%, no sharp cut-off; inactive = mostly below about 32%;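 note: 0% = enzyme with DMSO and 100% = no enzyme control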
SENP1 kin conf: confirmation of human SENP1 SUMO protease inhibitors, kinetic; shares compounds with SENP1 inh; recombinant SENP1, CyPet-SUMO1-YPet FRET kinetic cleavage; inhibition, % at 10 µM; 26% of 520 active; in the data active = inhibition mostly above about 32%, no sharp cut-off; inactive = mostly below about 29%;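 note: 0% = DMSO with enzyme and 100% = no enzyme substrate only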
Starred values were filed as active, the others as inactive; / = not tested or not shown. This is a sample that favours compounds with a hit; in the whole collection about 4.2% have one here.

SMILES | HDAC3 inhib | AHR activator | GAA850 FXN act | SENP1 inh | M18AAP inhibitor | Fh CTSL1 inh | SENP1 inh conf | SENP1 kin conf
O=C(NCC(F)(F)F)c1ccc(S(=O)(=O)Nc2ccccc2N2CCCC2)cc1 | -0.6 | 1.4 | -1.5 | 30.3* | / | / | -1.8 | -7.0
CCCC(=O)Nc1cc(-c2nc3ncccc3o2)ccc1C | -11.1 | 16.5 | -1.1 | 0.8 | 4.9 | -3.0 | / | /
COC(=O)C1(C(=O)OC)c2cc3c(cc2CN(S(=O)(=O)c2ccc(C)cc2)C1CC(C)=O)OCO3 (centres undefined) | / | / | / | -0.3 | / | / | / | /
Cc1nc(-c2ccc(F)cc2)c(CC(=O)N2CCN(S(=O)(=O)c3cccc([N+](=O)[O-])c3)CC2)s1 | / | / | -0.8 | 35.0* | / | / | 10.3 | 2.5
CCOC(=O)/C=C/c1cc(F)ccc1O | / | / | / | 66.2* | / | / | 39.8* | 38.2*
Cc1ccccc1-n1cc(C(=O)c2cc(Cl)ccc2O)cc(C#N)c1=O | -2.8 | 8.4 | -1.1 | 43.0* | 1.8 | 1.3 | 35.0 | 23.7
Oc1ccc(C=NN=C2c3ccccc3-c3ccccc32)c(O)c1 | / | / | -1.3 | 70.7* | / | / | 78.4* | 50.8*
CC(=O)c1cccc(NC(=S)NC(=O)c2ccccc2Cl)c1 | -7.4 | 16.8 | 1.1 | 0.2 | 5.2 | -0.3 | / | /
Nc1c(OS(=O)(=O)c2ccccc2)cccc1OS(=O)(=O)c1ccccc1 | / | / | 3.5 | 0.6 | / | / | / | /
CCCCCC/C=N/Nc1nnc(Cc2ccc(OC)c(OC)c2)c(=O)[nH]1 | -4.0 | 6.4 | 0.2 | 3.8 | 8.7 | 7.6 | / | /
COc1ccc(/C=C2\CCCC3C2=NN(C(=O)COC(=O)CNC(=O)c2ccccc2)C3c2ccc(OC)cc2)cc1 (centres undefined) | 8.8 | -3.6 | 3.1 | 2.1 | -4.9 | 2.8 | / | /
C[C@@H]1CN([C@@H](C)CO)S(=O)(=O)c2ccc(-c3ccccc3)cc2O[C@@H]1CN(C)Cc1ccccc1C(=O)O | / | / | 0.7 | 0.1 | / | / | / | /
COc1ccc(-c2nc(-c3cccc(C)c3)[nH]c(=O)c2C#N)cc1 | 0.2 | 0.2 | 1.2 | -2.3 | 4.6 | -4.3 | / | /
O=C(NC[C@@H]1CCCO1)c1cccc2c1C(=O)c1ccc(N3CCOCC3)cc1S2(=O)=O | 2.3 | 4.2 | -0.7 | 76.1* | / | / | 64.0* | 41.4*
Cc1nc2ccc(NC(=O)c3ccccc3)cc2s1 | 0.1 | -3.4 | 3.7 | -1.4 | -2.5 | -0.7 | / | /
COc1ccc(Nc2nnc(SCc3cc(=O)n4ccsc4n3)s2)cc1 | -3.5 | 45.6 | 4.1 | 31.3* | 10.3 | 0.5 | 36.8* | 31.6
C=CCOCCN1C(=O)C2C(c3ccccc3)C=CC(c3ccccc3)C2C1=O (centres undefined) | -1.4 | 2.2 | -3.0 | 65.8* | -4.0 | 5.8 | 76.2* | 61.0*
O=c1[nH]cnc2c1c(-c1ccccc1)cn2-c1ccccc1 | 0.4 | 8.7 | 3.0 | -0.3 | -1.1 | 1.2 | / | /
O=C(Cc1ccsc1)NNC(=O)c1cccc(Cl)c1 | -2.1 | 4.9 | 0.1 | -0.5 | -2.1 | -3.2 | / | /
Cc1ccsc1/C=N/NC(=O)CO | 3.1 | 1.6 | 1.7 | -1.4 | -2.6 | 4.4 | / | /
CCOc1ccc(C2C=C(c3ccccc3)Nc3ncnn32)cc1 (centres undefined) | -39.9 | 39.1 | / | / | 10.6 | 1.1 | / | /
O=C(Nc1cc(F)cc(F)c1)c1ccc(NCCc2ccccc2)c([N+](=O)[O-])c1 | 1.1 | 56.9* | -0.2 | 38.0* | -0.5 | -0.8 | 36.1* | 36.0*
COc1ncc(-c2ccc(N3C(c4ccc([N+](=O)[O-])cc4)=Cc4ccccc4C3CC(C)=O)cc2)cn1 (centres undefined) | / | / | / | 48.1* | / | / | 18.2 | 11.1
COc1ccc(OCC(=O)NC2CCCN(Cc3ccc(Cl)cc3)C2)cc1 (centres undefined) | / | 0.4 | 0.4 | -1.2 | 0.2 | -1.8 | / | /
CCN(CC)CCNc1ccc(CO)c2oc3ccccc3c(=O)c12 | / | / | -1.8 | 46.8* | / | / | 48.0* | 39.5*
SMILES | HDAC3 inhib | AHR activator | GAA850 FXN act | SENP1 inh | M18AAP inhibitor | Fh CTSL1 inh | SENP1 inh conf | SENP1 kin conf
O=C1CCC[C@@H]2C[C@@]3(C[C@@H]4CCN1[C@H]24)Nc1cc([N+](=O)[O-])ccc1NC3=NC1CCCCC1 | / | / | -0.2 | 69.6* | / | / | 31.7 | 23.3
CSc1ccc(NC(N)=S)cc1 | 1.1 | 2.5 | 0.3 | -2.2 | 0.1 | -1.5 | / | /
C/C(CC(=O)Nc1ccc(Cl)cc1Cl)=N\NC(=O)C(=O)NCCO | -0.7 | 1.4 | -2.3 | -0.2 | -7.6 | -3.5 | / | /
O=C(Nc1nc2ccccc2s1)c1ccc([N+](=O)[O-])o1 | -2.4 | 1.0 | 1.1 | -1.4 | -4.7 | 5.9 | / | /
COCCNC(=O)c1cccc2c1C(=O)c1ccc(N3CCOCC3)cc1S2(=O)=O | 14.2 | 1.3 | 0.1 | 73.0* | / | / | 58.4* | 40.0*
Cc1ccc(-n2cnc3sc(C)c(C)c3c2=O)cc1 | 4.9 | -0.5 | 2.0 | 37.1* | -2.5 | -4.3 | -13.7 | 1.3
CC(=O)Nc1ccc(C(=O)NNC(=O)c2ccccc2-n2cccc2)cc1 | 6.3 | 0.0 | 0.6 | -1.1 | / | / | / | /
N#Cc1ccc(-c2nc3ccc(Br)cn3c2Cc2ccccc2C(F)(F)F)cc1 | / | / | / | 45.4* | / | / | 44.5* | 35.7*
Cc1sc(Nc2ccc([N+](=O)[O-])cc2)nc1-c1c(C)n(C)n(-c2ccccc2)c1=O | 12.2 | 3.9 | 2.5 | 38.1* | -8.5 | -0.4 | 19.2 | 14.0
O=C(O)CCCC(=O)Nc1cccc2cccnc12 | 1.9 | -0.3 | -0.4 | 34.2* | -0.7 | -0.5 | 2.0 | -4.3
C=CCNc1nc(-c2ccc([N+](=O)[O-])cc2)cs1 | 1.9 | -2.9 | 2.7 | 50.1* | 1.8 | 0.6 | 29.1 | 15.9
O=C(Nc1ccc2nsnc2c1)N1CCCCC1 | -0.1 | 1.7 | 1.9 | 30.7* | 6.7 | 1.6 | -7.8 | -6.0
Cc1ccc(CNC(=O)CCC(=O)Nc2nnc(C(C)C)s2)cc1 | -0.4 | 1.5 | -1.5 | 2.4 | -0.9 | -2.2 | / | /
CCOc1ccccc1NC(=O)c1cc(C(=O)c2cc(OC)ccc2O)coc1=N | 10.6 | 27.9 | 0.2 | 45.5* | -16.3 | 2.7 | 16.1 | 16.1
COc1ccc(CCNC/C=C/c2ccccc2)cc1 | 0.1 | -1.6 | 1.0 | -2.0 | -14.4 | -0.6 | / | /
NNC(=O)c1cc(-c2ccc(N)cc2)nc2ccc(Br)cc12 | 4.1 | 37.9 | -1.8 | 49.1* | 7.1 | 2.0 | 25.6 | 23.1
CCOC(=O)N1CCN(c2ccc(Cl)cc2)CC1 | 2.7 | -6.7 | 2.3 | -0.7 | 5.1 | -2.2 | / | /
COc1ccccc1-n1cc(C(=O)c2cc(Cl)ccc2O)cc(C#N)c1=O | -5.1 | 16.0 | 2.1 | 45.5* | -6.2 | 1.5 | 39.3* | 29.0
CC(C)C(NC(=O)C12CC3CC(CC(C3)C1)C2)C(=O)N/N=C/C1=C(N2CCOCC2)C(=C\c2ccc([N+](=O)[O-])cc2)/CC1 (centres undefined) | 0.1 | 0.0 | -1.1 | 75.2* | 6.9 | 0.7 | 23.5 | 7.0
Oc1c(C(c2cccc(F)c2)N2CCN(Cc3ccccc3)CC2)sc2ncnn12 (centres undefined) | 6.7 | -0.7 | -1.7 | -0.5 | 28.0 | 0.0 | / | /
COc1ccc(S(=O)(=O)N2CCCCC2)cc1NC(=O)CCNC(=O)c1ccc(Cl)cc1 | -0.7 | -0.1 | 0.1 | -1.6 | / | / | / | /

High-throughput results (PubChem)
